Reference: ChEMBL document CHEMBL1154676, “Synthetic mRNA splicing modulator compounds with in vivo antitumor activity” (J Med Chem, 2009)

Experiments:
[1] = tested on: SW-620; test: Growth inhibition of human SW620 cells by sulforhodamine B assay; type: functional
[2] = tested on: HCT-116; test: Growth inhibition of human HCT116 cells by sulforhodamine B assay; type: functional
[3] = tested on: HCC 2998; test: Growth inhibition of human HCC2998 cells by sulforhodamine B assay; type: functional
[4] = tested on: COLO 205; test: Growth inhibition of human COLO205 cells by sulforhodamine B assay; type: functional
[5] = tested on: NCI-H522; test: Growth inhibition of human NCI-H522 cells by sulforhodamine B assay; type: functional
[6] = tested on: NCI-H460; test: Growth inhibition of human NCI-H460 cells by sulforhodamine B assay; type: functional
[7] = tested on: NCI-H322M; test: Growth inhibition of human NCI-H322M cells by sulforhodamine B assay; type: functional
[8] = tested on: NCI-H226; test: Growth inhibition of human NCI-H226 cells by sulforhodamine B assay; type: functional
[9] = tested on: HOP-92; test: Growth inhibition of human HOP92 cells by sulforhodamine B assay; type: functional
[10] = tested on: HOP-62; test: Growth inhibition of human HOP62 cells by sulforhodamine B assay; type: functional
[11] = tested on: EKVX; test: Growth inhibition of human EKVX cells by sulforhodamine B assay; type: functional
[12] = tested on: MOLT-4; test: Growth inhibition of human MOLT4 cells by sulforhodamine B assay; type: functional
[13] = tested on: K562; test: Growth inhibition of human K562 cells by sulforhodamine B assay; type: functional
[14] = tested on: HL-60(TB); test: Growth inhibition of human HL-60(TB) cells by sulforhodamine B assay; type: functional
[15] = tested on: HFF; test: Cytotoxicity against HFF cells after 72 hrs by XTT assay; type: cell-based; conditions: Homo sapiens
Outline: (§1)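 Cells grown at 37 °C, 5% CO2; HFF in DMEM with 10% FBS, PrEC in prostate epithelial growth medium. Adherent lines seeded overnight, suspension lines same day; compounds diluted from DMSO stocks into media at various final concentrations, 72 h exposure. XTT reagent added 4 h, absorbance 490 nm (reference 690 nm). Growth as % of vehicle; IC50 from sigmoidal dose-response fit; mean ± SEM, three independent experiments.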

[16] = tested on: PrEC; test: Cytotoxicity against human PrEC cells after 72 hrs by XTT assay; type: cell-based; outline: as §1
[17] = Cytotoxicity against human BT-12 cells after 72 hrs by XTT assay; type: functional, cell-based; conditions: BT-12, 72 h; outline: as §1
[18] = tested on: MIA PaCa-2; test: Cytotoxicity against human MIAPaCa2 cells after 72 hrs by XTT assay; type: functional, cell-based; conditions: MIA PaCa-2, 72 h; outline: as §1
[19] = tested on: SK-MEL-2; test: Cytotoxicity against human SK-MEL-2 cells after 72 hrs by XTT assay; type: functional, cell-based; conditions: SK-MEL-2, 72 h; outline: as §1
[20] = tested on: PC-3; test: Cytotoxicity against human PC3 cells after 72 hrs by XTT assay; type: functional, cell-based; conditions: PC-3, 72 h; outline: as §1
[21] = tested on: Mus musculus; test: Toxicity in NOD/SCID mouse assessed as phosphorus level at 5 to 50 mg/kg, iv and po for 5 days; type: organism-based; set-up: dose 5-50 mg/kg, route oral; conditions: in vivo, 120 h
[22] = tested on: Mus musculus; test: Toxicity in NOD/SCID mouse assessed as potassium level at 5 to 50 mg/kg, […]; type: organism-based; set-up: dose 5-50 mg/kg, route oral; conditions: in vivo, po, 120 h
[23] = tested on: Mus musculus; test: Toxicity in NOD/SCID mouse assessed as total bilirubin level at 5 to 50 mg/kg, iv and po for 5 days; type: organism-based; set-up: dose 5-50 mg/kg, route oral; conditions: in vivo, 120 h
[24] = tested on: Mus musculus; test: Toxicity in NOD/SCID mouse assessed as thrombocytopenia at 5 to 50 mg/kg, iv and po for 5 days; type: organism-based; set-up: dose 5-50 mg/kg, route oral; conditions: in vivo, 120 h
[25] = tested on: Mus musculus; test: Toxicity in NOD/SCID mouse assessed as calcium level at 5 to 50 mg/kg, iv and po for 5 days; type: organism-based; set-up: dose 5-50 mg/kg, route oral; conditions: in vivo, 120 h
[26] = tested on: Mus musculus; test: Toxicity in NOD/SCID mouse assessed as amylase level at 5 to 50 mg/kg, iv and po for 5 days; type: organism-based; set-up: dose 5-50 mg/kg, route oral; conditions: in vivo, 120 h
[27] = tested on: Mus musculus; test: Toxicity in NOD/SCID mouse assessed as change in alkaline phosphatase level at 5 to 50 mg/kg, iv and po for 5 days; type: organism-based; set-up: dose 5-50 mg/kg, route oral; conditions: in vivo, 120 h
[28] = tested on: Mus musculus; test: Toxicity in NOD/SCID mouse assessed as complete blood counts level at 5 to 50 mg/kg, […] for 5 days; type: organism-based; set-up: dose 5-50 mg/kg; conditions: in vivo, po, 120 h
[29] = tested on: TK-10; test: Growth inhibition of human TK10 cells by sulforhodamine B assay; type: functional
[30] = tested on: SN12C; test: Growth inhibition of human SN12C cells by sulforhodamine B assay; type: functional
[31] = tested on: RXF 393; test: Growth inhibition of human RXF393 cells by sulforhodamine B assay; type: functional
[32] = tested on: A498; test: Growth inhibition of human A498 cells by sulforhodamine B assay; type: functional
[33] = tested on: NCI/ADR-RES; test: Growth inhibition of human NCI/ADR-RES cells by sulforhodamine B assay; type: functional
[34] = tested on: OVCAR-5; test: Growth inhibition of human OVCAR5 cells by sulforhodamine B assay; type: functional
[35] = tested on: OVCAR-4; test: Growth inhibition of human OVCAR4 cells by sulforhodamine B assay; type: functional
[36] = tested on: UACC-257; test: Growth inhibition of human UACC257 cells by sulforhodamine B assay; type: functional
[37] = tested on: SK-MEL-5; test: Growth inhibition of human SK-MEL-5 cells by sulforhodamine B assay; type: functional
[38] = tested on: SK-MEL-28; test: Growth inhibition of human SK-MEL-28 cells by sulforhodamine B assay; type: functional
[39] = tested on: Malme-3M; test: Growth inhibition of human MALME-3M cells by sulforhodamine B assay; type: functional
[40] = read-out: Log10GI50 (converted)
[41] = read-out: Log10LC50 (converted)

SMILES: CC(/C=C/[C@@H]1C[C@]2(CO2)CC(C)(C)O1)=C\C[C@H]1CC[C@@H](NC(=O)/C=C\[C@H](C)OC(=O)C(C)C)CC1
- GI50 [1, 40]: 81.3 nM
- CC50 [1, 41]: > 100 µM
- TGI ([1]; read-out: Log10TGI (converted)): 12.9 µM
- GI50 [2, 40]: 70.8 nM
- CC50 [2, 41]: > 100 µM
- TGI ([2]; read-out: Log10TGI (converted)): > 100 µM
- GI50 [3, 40]: 3.47 µM
- CC50 [3, 41]: > 100 µM
- TGI ([3]; read-out: Log10TGI (converted)): > 100 µM
- GI50 [4, 40]: 263 nM
- CC50 [4, 41]: > 100 µM
- TGI ([4]; read-out: Log10TGI (converted)): 1120 nM
- GI50 [5, 40]: 316 nM
- CC50 [5, 41]: 5.37 µM
- TGI ([5]; read-out: Log10TGI (converted)): > 100 µM
- GI50 [6, 40]: 501 nM
- CC50 [6, 41]: > 100 µM
- TGI ([6]; read-out: Log10TGI (converted)): > 100 µM
- GI50 [7, 40]: 2000 nM
- CC50 [7, 41]: > 100 µM
- TGI ([7]; read-out: Log10TGI (converted)): 22.4 µM
- GI50 [8, 40]: 2450 nM
- CC50 [8, 41]: > 100 µM
- TGI ([8]; read-out: Log10TGI (converted)): > 100 µM
- GI50 [9, 40]: 575 nM
- CC50 [9, 41]: > 100 µM
- TGI ([9]; read-out: Log10TGI (converted)): > 100 µM
- GI50 [10, 40]: 457 nM
- CC50 [10, 41]: > 100 µM
- TGI ([10]; read-out: Log10TGI (converted)): > 100 µM
- GI50 [11, 40]: 676 nM
- CC50 [11, 41]: > 100 µM
- TGI ([11]; read-out: Log10TGI (converted)): 12.9 µM
- GI50 [12, 40]: 47.9 nM
- CC50 [12, 41]: > 100 µM
- TGI ([12]; read-out: Log10TGI (converted)): 5.62 µM
- GI50 [13, 40]: 45.7 nM
- CC50 [13, 41]: > 100 µM
- TGI ([13]; read-out: Log10TGI (converted)): > 100 µM
- GI50 [14, 40]: 129 nM
- CC50 [14, 41]: 74.1 µM
- TGI ([14]; read-out: Log10TGI (converted)): 525 nM
- IC50 [15]: > 10 µM
- IC50 [16]: 7.01 µM
- IC50 [17]: 2790 nM
- IC50 [18]: 1200 nM
- IC50 [19]: 290 nM
- IC50 [20]: 2200 nM
- Activity [21]: Non-toxic
- Activity [22]: Non-toxic
- Activity [23]: Non-toxic
- Activity [24]: Non-toxic
- Activity [25]: Non-toxic
- Activity [26]: Non-toxic
- Activity [27]: Non-toxic
- Activity [28]: Non-toxic
- GI50 [29, 40]: 457 nM
- CC50 [29, 41]: > 100 µM
- TGI ([29]; read-out: Log10TGI (converted)): 7.94 µM
- GI50 [30, 40]: 1230 nM
- CC50 [30, 41]: > 100 µM
- TGI ([30]; read-out: Log10TGI (converted)): > 100 µM
- GI50 [31, 40]: 229 nM
- CC50 [31, 41]: > 100 µM
- TGI ([31]; read-out: Log10TGI (converted)): 1820 nM
- GI50 [32, 40]: 3.39 µM
- CC50 [32, 41]: > 100 µM
- TGI ([32]; read-out: Log10TGI (converted)): 74.1 µM
- GI50 [33, 40]: 501 nM
- CC50 [33, 41]: > 100 µM
- TGI ([33]; read-out: Log10TGI (converted)): > 100 µM
- GI50 [34, 40]: 8.32 µM
- CC50 [34, 41]: > 100 µM
- TGI ([34]; read-out: Log10TGI (converted)): > 100 µM
- GI50 [35, 40]: 1510 nM
- CC50 [35, 41]: > 100 µM
- TGI ([35]; read-out: Log10TGI (converted)): > 100 µM
- GI50 [36, 40]: 3.63 µM
- CC50 [36, 41]: > 100 µM
- TGI ([36]; read-out: Log10TGI (converted)): 45.7 µM
- GI50 [37, 40]: 316 nM
- CC50 [37, 41]: 10.2 µM
- TGI ([37]; read-out: Log10TGI (converted)): 1950 nM
- GI50 [38, 40]: 324 nM
- CC50 [38, 41]: > 100 µM
- TGI ([38]; read-out: Log10TGI (converted)): 6.46 µM
- GI50 [39, 40]: 1380 nM
- CC50 [39, 41]: > 100 µM
- TGI ([39]; read-out: Log10TGI (converted)): 61.7 µM
